Screens deposited in PubChem by Broad Institute.
IDH1 R132H inh: blocks human IDH1 R132H reductase activity; diaphorase/resazurin fluorescence, 60 min; inhibition, % at 10 µM; 0.18% of 70,000 active; in the data active means inhibition above about 34%; inconclusive means no clear call, values can overlap the other calls; inactive means below about 11%;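 further: 0% = DMSO and 100% = no enzyme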
Target sequence (O75874 whole entry R132H): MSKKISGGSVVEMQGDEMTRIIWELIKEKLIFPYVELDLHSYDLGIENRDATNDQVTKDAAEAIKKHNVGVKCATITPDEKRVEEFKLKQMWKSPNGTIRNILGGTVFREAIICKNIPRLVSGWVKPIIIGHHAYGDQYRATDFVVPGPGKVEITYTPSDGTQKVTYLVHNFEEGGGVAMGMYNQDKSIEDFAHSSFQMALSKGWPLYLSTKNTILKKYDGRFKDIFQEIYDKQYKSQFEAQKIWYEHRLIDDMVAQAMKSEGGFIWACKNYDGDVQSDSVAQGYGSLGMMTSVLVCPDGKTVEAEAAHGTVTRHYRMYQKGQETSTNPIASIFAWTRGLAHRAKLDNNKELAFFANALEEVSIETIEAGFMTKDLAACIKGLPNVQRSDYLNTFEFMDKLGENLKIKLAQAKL
Tcruzi prolif: blocks T. cruzi growth in NIH3T3 culture | AID 624255 | 5.9% of 77,000 active | T. cruzi beta-gal in NIH3T3, GalScreen luminescence, 90 h | inhibition, % at 8.34 µM;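 active means mean inhibition above about 93%, with at least 55% of replicates each passing it, limit read from the data, passing the limit was not always enough; inconclusive means only one of those two conditions holds; inactive means neither condition holds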
Pf Dd2 inh: blocks growth of Plasmodium falciparum Dd2 parasites; P. falciparum Dd2 growth, SYBR Green, 72 h; active compounds read low; 2.3% of 94,000 active; activity change, % at 10 µM; in the data active means activity change below about -80%; inconclusive means no clear call, values can overlap the other calls
KDM4C inh: blocks human GASC-1 (KDM4C) demethylase activity; Q9H3R0; GST-KDM4C 2-372, H3K9me3 peptide, LANCE TR-FRET; inhibition, % at 12.5 µM; 0.15% of 96,000 active; AID 720574;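 active means mean replicate inhibition above about 25%, with at least 55% of replicates also reaching it, limit read from the data, passing the limit was not always enough; inconclusive means only one of those two conditions met; inactive means neither condition met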
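Material: N-terminal GST-fused human GASC-1 (KDM4C) fragment, residues 2-372. Input: 10 nM enzyme. Incubation: enzyme reaction 30 min, then detection 60 min, both room temperature. Doses: one test concentration per compound. Read-out basis: inhibition from TR-FRET ratio decrease. Detection: LANCE TR-FRET, excitation 340 nm, emissions 618 and 671 nm.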
Active calls of the source: *; ? = inconclusive; / = not tested or not shown. This is a sample that favours compounds with a hit; in the whole collection about 5.8% have one here.

SMILES | IDH1 R132H inh | Tcruzi prolif | Pf Dd2 inh | KDM4C inh
O=C(Cc1cccnc1)N1CC[C@H]2[C@H](CO)Nc3ccc(C#Cc4cccc(F)c4)cc3[C@H]21 | / | / | -84* | 1
Cc1ccccc1S(=O)(=O)N1[C@H](C#N)[C@@H](c2ccc(C#CC3CC3)cc2)[C@@H]1CO | / | 74 | -85* | 0
C[C@@H]1CN([C@@H](C)CO)C(=O)Cc2cc(NC(=O)CCCCCC(=O)Nc3ccccc3N)ccc2O[C@H]1CN(C)C | 0 | / | 19 | -1
O=C(C[C@@H]1CC[C@H](NC(=O)c2cnccn2)[C@@H](CO)O1)NCc1ccccc1F | 0 | 13 | -14 | 0
COc1ccccc1C#Cc1ccc2c(c1)O[C@@H](CN(C)Cc1cccnc1)[C@@H](C)CN([C@H](C)CO)S2(=O)=O | / | / | -70 | -1
C[C@@H]1CN([C@H](C)CO)C(=O)c2cc(NC(=O)c3ccccc3)ccc2O[C@@H](C)CCCCO[C@H]1CN(C)S(=O)(=O)c1ccc(Cl)cc1 | / | 92 | -85* | 3
C[C@@H]1CCCCO[C@H](CN(C)S(=O)(=O)c2ccc(Cl)cc2)[C@@H](C)CN([C@@H](C)CO)C(=O)c2cc(NC(=O)c3ccccc3)ccc2O1 | 0 | 103 | -83* | -2
CC(C)CC#Cc1ccc2c(c1)O[C@H](CN(C)S(=O)(=O)c1ccc(F)cc1)[C@@H](C)CN([C@H](C)CO)S2(=O)=O | 0 | / | -66 | 1
C[C@@H]1CCCCO[C@H](CN(C)C(=O)Nc2ccc(F)cc2)[C@@H](C)CN([C@H](C)CO)C(=O)c2cc(NC(=O)Nc3cccc4ccccc34)ccc2O1 | / | 72 | -23 | -1
CCCNC(=O)N1CC2(CCN(C(=O)c3cnccn3)CC2)c2c([nH]c3cc(OC)ccc23)[C@H]1CO | / | / | 4 | -1
C[C@H](CO)N1C[C@H](C)[C@H](CN(C)Cc2ccc(Oc3ccccc3)cc2)Oc2ccc(NC(=O)CCCCCC(=O)Nc3ccccc3N)cc2CC1=O | / | 27 | -84* | 0
COc1ccccc1NC(=O)Cn1cnc2scc(-c3cccc([N+](=O)[O-])c3)c2c1=O | 0 | / | / | /
COCC(=O)N(C)C[C@@H]1Oc2cc(C#C[C@H](C)O)ccc2S(=O)(=O)N([C@@H](C)CO)C[C@H]1C | 0 | -2 | / | -1
COc1ccccc1NC(=O)N[C@H]1CC[C@H](CCn2cc(-c3ccccc3OC)nn2)O[C@H]1CO | 0 | 62 | -21 | /
C[C@H](CO)N1C[C@H](C)[C@H](CN(C)C(=O)Cc2ccncc2)Oc2cc(C#CC3CCCCC3)ccc2S1(=O)=O | ? | 86 | -86* | -2
CO[C@@H]1CN(C)C(=O)c2cc(NC(=O)c3nc4ccccc4s3)ccc2OC[C@@H](C)N(Cc2cncnc2)C[C@H]1C | -1 | -42 | -18 | 0
C[C@H]1CN([C@@H](C)CO)C(=O)Cc2cc(NC(=O)Nc3ccc4c(c3)OCO4)ccc2O[C@@H]1CN(C)C(=O)Nc1ccc(C(F)(F)F)cc1 | 2 | 18 | 8 | 2
C[C@@H]1CN([C@@H](C)CO)C(=O)c2cccc(NC(=O)Nc3ccc(C(F)(F)F)cc3)c2O[C@@H]1CN(C)Cc1ccc(C(=O)Nc2ccccc2N)cc1 | / | / | -91* | 0
COc1ccc2c3c(n(C)c2c1)[C@H](CO)N(Cc1ccc(Cl)cc1)CC31CCN(CC2CC2)CC1 | / | / | -88* | 4
CCn1c(SCC(=O)c2cccc([N+](=O)[O-])c2)nnc1-c1ccc(Cl)cc1 | 0 | / | / | /
C[C@@H]1CCCCO[C@H](CN(C)C(=O)Nc2ccc(C(F)(F)F)cc2)[C@@H](C)CN([C@@H](C)CO)C(=O)c2cc(NS(=O)(=O)c3ccc(F)cc3)ccc2O1 | 2 | 78 | -84* | 0
CO[C@@H](CN(C)C(=O)c1ccccc1F)[C@@H](C)CN([C@H](C)CO)S(=O)(=O)c1ccc(Cl)cc1 | 0 | -7 | -2 | -1
C[C@@H]1CN([C@H](C)CO)C(=O)c2cc(NC(=O)Nc3ccccc3)ccc2O[C@@H](C)CCCCO[C@@H]1CN(C)Cc1ccc(C(F)(F)F)cc1 | 0 | 82 | -85* | -2
COc1ccc(CN(C)C[C@@H]2OCCCC[C@@H](C)Oc3ccc(NC(=O)NC(C)C)cc3C(=O)N([C@H](C)CO)C[C@H]2C)cc1 | 68* | 37 | -2 | ?
COc1ccc2c3c(n(C)c2c1)[C@H](CO)N(Cc1cccnc1)CC31CCN(C(=O)NC(C)C)CC1 | / | / | 12 | /
SMILES | IDH1 R132H inh | Tcruzi prolif | Pf Dd2 inh | KDM4C inh
COc1ccc(S(=O)(=O)N2CCC3(CC2)CN(Cc2ccncc2)[C@@H](CO)c2[nH]c4cc(OC)ccc4c23)cc1 | / | / | -87* | 1
Cc1ccc(S(=O)(=O)Nc2ccc3c(c2)CC(=O)N([C@@H](C)CO)C[C@@H](C)[C@H](CN(C)S(=O)(=O)c2c(C)noc2C)O3)cc1 | 0 | -17 | -15 | 0
COc1ccc(S(=O)(=O)N(C)C[C@H]2OCCCC[C@H](C)Oc3ccc(NC(=O)Nc4cccc5ccccc45)cc3C(=O)N([C@@H](C)CO)C[C@H]2C)cc1 | 4 | 43 | -83* | -1
C[C@@H]1CCCCO[C@@H](CN(C)Cc2ccc3c(c2)OCO3)[C@H](C)CN([C@H](C)CO)C(=O)c2cc(NC(=O)Nc3cccc4ccccc34)ccc2O1 | 1 | 45 | -91* | -6
C[C@H](CO)N1C[C@H](C)[C@@H](CN(C)Cc2ccc(C(=O)O)cc2)Oc2c(NC(=O)Nc3ccccc3)cccc2C1=O | / | / | -3 | 1
C[C@@H]1CN([C@H](C)CO)C(=O)c2cc(NS(=O)(=O)c3ccccc3)ccc2O[C@@H]1CN(C)Cc1ccc(Oc2ccccc2)cc1 | 0 | 47 | 18 | -2
C[C@H](CO)N1C[C@H](C)[C@H](CN(C)C(=O)c2cccc(F)c2)Oc2cc(-c3cccc(F)c3)ccc2S1(=O)=O | 0 | 44 | -37 | -2
C[C@H]1CN([C@@H](C)CO)S(=O)(=O)c2ccc(-c3ccc(F)cc3)cc2O[C@H]1CN(C)CC1CC1 | -4 | / | -82* | 5
C[C@@H]1CN([C@@H](C)CO)C(=O)c2cccc(NS(C)(=O)=O)c2O[C@@H]1CN(C)S(=O)(=O)c1cccs1 | 1 | -25 | -15 | 0
C[C@@H]1CCCCO[C@H](CN(C)C(=O)Nc2ccc(F)cc2)[C@H](C)CN([C@H](C)CO)C(=O)c2cc(NC(=O)C3CCCCC3)ccc2O1 | / | 56 | -81* | -2
